Active and inactive are the calls of the source. No cut-off for these calls is given here.
Tests used:
P388 [1] = assay: Blockade of mitomycin-induced cytotoxicity in mouse P388 cells after 2 days by WST-8 assay in presence of Halichondria okadai recombinant OABP 2.1; format: functional, cell-based
P388 [2] = assay: Blockade of okadaic acid-induced cytotoxicity in mouse P388 cells after 2 days by WST-8 assay in presence of Halichondria okadai recombinant OABP 2.1; format: functional, cell-based; settings: P388, 48 h
Procedure, shortened: (§1)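 P388 cells kept in RPMI 1640 with FBS, penicillin and streptomycin. Cells exposed to 100 nM okadaic acid together with graded concentrations of recombinant OABP for 2 days. WST-8 then added for 4 h; relative viability read as absorbance at 450 nm; EC50 from dose-response.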

[3] = biological target: T1, Okadaic acid binding protein 2.3 (Halichondria okadai) (UniProt B0M1D1); assay: Displacement of [24-3H]OA from Halichondria okadai recombinant OABP 2.3 expressed in Escherichia coli BL21 (DE3) cells
T1 sequence (whole entry): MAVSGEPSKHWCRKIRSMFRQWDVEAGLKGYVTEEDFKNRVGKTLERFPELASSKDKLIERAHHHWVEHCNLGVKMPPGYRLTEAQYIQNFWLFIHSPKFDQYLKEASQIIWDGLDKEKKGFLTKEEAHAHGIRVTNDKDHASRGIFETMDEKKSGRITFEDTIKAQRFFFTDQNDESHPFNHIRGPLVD

BL21-DE3 = assay: Displacement of [24-3H]OA from Halichondria okadai recombinant OABP 2.1 expressed in Escherichia coli BL21 (DE3) cells
P388 [4] = assay: Blockade of okadaic acid-induced cytotoxicity in mouse P388 cells after 2 days by WST-8 assay in presence of Halichondria okadai recombinant OABP 2.3; format: functional, cell-based; settings: P388, 48 h; procedure, shortened: as §1

Row | Compound | Activity (P388 [1]) | EC50 (P388 [2]) | Activity [3] | Activity (BL21-DE3) | EC50 (P388 [4])
1 | C=C1[C@@H](O)[C@@H]2O[C@]3(CC[C@H](/C=C/[C@@H](C)[C@@H]4CC(C)=C[C@@]5(O[C@H](C[C@@](C)(O)C(=O)O)CC[C@H]5O)O4)O3)CC[C@H]2O[C@@H]1[C@@H](O)C[C@H](C)[C@H]1O[C@@]2(CCCCO2)CC[C@H]1C [OKADAIC ACID] | inactive | 0.092 µM | Dose-dependent effect | Dose-dependent effect | 0.087 µM
2 | C=C1[C@@H](O)[C@@H]2O[C@]3(CC[C@H](/C=C/[C@@H](C)[C@@H]4CC(C)=C[C@@]5(O[C@H](C[C@@](C)(O)C(=O)O)CC[C@H]5O)O4)O3)CC[C@H]2O[C@@H]1[C@@H](O)C[C@H](C)[C@H]1O[C@@]2(CC[C@H]1C)OCCC[C@H]2C | – | – | Dose-dependent effect | Dose-dependent effect | –

Source: ChEMBL document CHEMBL1268890, “Binding of diarrheic shellfish poisoning toxins to okadaic acid binding proteins purified from the sponge Halichondria okadai” (Bioorg Med Chem, 2010)
